ChEMBL document CHEMBL1137762, “Design, microwave-assisted synthesis and HIV-RT inhibitory activity of 2-(2,6-dihalophenyl)-3-(4,6-dimethyl-5-(un)substituted-pyrimidin-2-yl)thiazolidin-4-ones” (Bioorg Med Chem, 2009)
pIC50: −log10 of the molar value.

Biological target: Human immunodeficiency virus type 1 reverse transcriptase (Human immunodeficiency virus 1, UniProt Q72547)
Test: Inhibition of HIV1 reverse transcriptase after 1 hr by ELISA
Procedure, shortened: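 Commercial colorimetric RT kit; template/primer complex, biotin- and DIG-labelled dNTPs and RT enzyme in lysis buffer, with or without inhibitor, incubated 1 h at 37 °C. Product captured on streptavidin-coated plate, washed, probed with anti-DIG-peroxidase, then ABTS substrate added; absorbance read at 405 nm.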

Structure (SMILES) | pIC50
CCCCCc1c(C)nc(N2C(=O)CSC2c2c(Cl)cccc2Cl)nc1C (stereo unspecified) | 4.13
Cc1nc(N2C(=O)CSC2c2c(F)cccc2Cl)nc(C)c1CCC#N (stereo unspecified) | 5.70
Cc1nc(N2C(=O)CSC2c2c(Cl)cccc2Cl)nc(C)c1Br (stereo unspecified) | 5.01
CCCCc1c(C)nc(N2C(=O)CSC2c2c(Cl)cccc2Cl)nc1C (stereo unspecified) | 5.37
CCCCc1c(C)nc(N2C(=O)CSC2c2c(F)cccc2Cl)nc1C (stereo unspecified) | 4.80
C=CCc1c(C)nc(N2C(=O)CSC2c2c(F)cccc2Cl)nc1C (stereo unspecified) | 5.53
CCCCCc1c(C)nc(N2C(=O)CSC2c2c(F)cccc2Cl)nc1C (stereo unspecified) | 4.79

Compounds with a higher pIC50, results first:

pIC50 | Structure (SMILES)
6.42 | Cc1nc(N2C(=O)CSC2c2c(F)cccc2Cl)nc(C)c1C (stereo unspecified)
6.59 | CCc1c(C)nc(N2C(=O)CSC2c2c(Cl)cccc2Cl)nc1C (stereo unspecified)
6.08 | Cc1nc(N2C(=O)CSC2c2c(Cl)cccc2Cl)nc(C)c1C (stereo unspecified)
5.99 | Cc1nc(N2C(=O)CSC2c2c(Cl)cccc2Cl)nc(C)c1CCC#N (stereo unspecified)
6.07 | CCCc1c(C)nc(N2C(=O)CSC2c2c(F)cccc2Cl)nc1C (stereo unspecified)
6.64 | CCc1c(C)nc(N2C(=O)CSC2c2c(F)cccc2Cl)nc1C (stereo unspecified)
5.91 | C=CCc1c(C)nc(N2C(=O)CSC2c2c(Cl)cccc2Cl)nc1C (stereo unspecified)
5.82 | Cc1nc(N2C(=O)CSC2c2c(F)cccc2Cl)nc(C)c1Br (stereo unspecified)
6.11 | CCCc1c(C)nc(N2C(=O)CSC2c2c(Cl)cccc2Cl)nc1C (stereo unspecified)
